Data published in ChEMBL document CHEMBL1126715, “Synthesis and tissue distribution of (m-[125I]iodobenzyl)trozamicol ([125I]MIBT): potential radioligand for mapping central cholinergic innervation” (J Med Chem, 1993).

Legend:
Rattus norvegicus [1] = organism: Rattus norvegicus; assay: Tissue distribution in rat thyroid after 60 minutes (n=3); assay type: ADME, organism-based, Thyroid gland; settings: in vivo, 1 h
Outline: (§1)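 Male Wistar rats (200-350 g) under ether anesthesia; radiotracer (3-5 μCi in 0.1 mL 50% aqueous ethanol) given iv. At 5, 30, 60 and 180 min, blood was drawn by cardiac puncture and animals were killed by cardiectomy. Organs were weighed and γ-counted against a 1:100 dilution of the injected dose. Results are given as % injected dose/g tissue; ratios are taken between tissue levels.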

Rattus norvegicus [2] = organism: Rattus norvegicus; assay: Tissue distribution in rat kidney after 5 minutes (n=3); assay type: ADME, organism-based; settings: in vivo; outline: as §1
Rattus norvegicus [3] = organism: Rattus norvegicus; assay: Tissue distribution in rat muscle after 60 minutes (n=3); assay type: ADME, organism-based; settings: in vivo, 1 h
Outline: (§2)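 Male Wistar rats (200-350 g) under ether, iv [125I]tracer (3-5 μCi in 0.1 mL 50% aqueous EtOH). At 5, 30, 60 or 180 min, blood taken by cardiac puncture and the rat killed by cardiectomy. Organs weighed and γ-counted against 1:100 dilutions of the injected dose; results in % injected dose/g, with range.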

[4] = Ratio of effect of vesamicol on the accumulation between rat brain and blood in group 2; assay type: ADME, organism-based
Outline: (§3)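 Male Wistar rats (n = 4/group) given iv vehicle (100 μL 50% aqueous EtOH) or dl-vesamicol (1.01 μmol/kg); 15 min later iv radiotracer (2.0 μCi in 100 μL 50% aqueous EtOH); killed 30 min post-tracer. Blood by cardiac puncture, organs weighed and γ-counted vs 1:100 injected-dose dilution; % dose/g tissue (range); tissue/blood ratios.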

Rattus norvegicus [5] = organism: Rattus norvegicus; assay: Tissue distribution in rat liver after 5 minutes (n=3); assay type: ADME, organism-based; settings: in vivo; outline: as §2
Rattus norvegicus [6] = organism: Rattus norvegicus; assay: Effect of vesamicol on the accumulation in rat heart in group 2 (n=3); assay type: ADME, organism-based; settings: in vivo; outline: as §3
Rattus norvegicus [7] = organism: Rattus norvegicus; assay: Tissue distribution in rat muscle after 5 minutes (n=3); assay type: ADME, organism-based; settings: in vivo; outline: as §1
Rattus norvegicus [8] = organism: Rattus norvegicus; assay: Tissue distribution in rat lung after 180 minutes (n=3); assay type: ADME, organism-based; settings: in vivo, 3 h; outline: as §2
Rattus norvegicus [9] = organism: Rattus norvegicus; assay: Tissue distribution in rat spleen after 30 minutes (n=3); assay type: ADME, organism-based; settings: in vivo, 0.5 h; outline: as §1
Rattus norvegicus [10] = organism: Rattus norvegicus; assay: Effect of vesamicol on the accumulation in rat kidney in group 2 (n=3); assay type: ADME, organism-based; settings: in vivo
Rattus norvegicus [11] = organism: Rattus norvegicus; assay: Tissue distribution in rat blood after 5 minutes (n=3); assay type: ADME, organism-based; settings: in vivo; outline: as §1
Rattus norvegicus [12] = organism: Rattus norvegicus; assay: Tissue distribution in rat thyroid after 30 minutes (n=3); assay type: ADME, organism-based, Thyroid gland; settings: in vivo, 0.5 h; outline: as §1
[13] = Ratio of effect of vesamicol on the accumulation between rat heart and blood in group 2; assay type: ADME, organism-based; outline: as §3
Rattus norvegicus [14] = organism: Rattus norvegicus; assay: Tissue distribution in rat spleen after 180 minutes (n=3); assay type: ADME, organism-based; settings: in vivo, 3 h; outline: as §1
Rattus norvegicus [15] = organism: Rattus norvegicus; assay: Tissue distribution in rat blood after 60 minutes (n=3); assay type: ADME, organism-based; settings: in vivo, 1 h; outline: as §2
Rattus norvegicus [16] = organism: Rattus norvegicus; assay: Ratio of tissue distribution between rat brain and blood after 180 min; assay type: ADME, organism-based; settings: 3 h
Outline: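 Male Wistar rats (200-350 g) under ether anesthesia, iv radiotracer (3-5 μCi in 0.1 mL 50% aqueous ethanol). At 5, 30, 60, 180 min blood taken by cardiac puncture, animal killed by cardiectomy; organs weighed, γ-counted against 1:100 injected-dose dilution; % injected dose/g tissue; brain/blood ratio.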

Rattus norvegicus [17] = organism: Rattus norvegicus; assay: Tissue distribution in rat heart after 5 minutes (n=3); assay type: ADME, organism-based; settings: in vivo; outline: as §1
Rattus norvegicus [18] = organism: Rattus norvegicus; assay: Tissue distribution in rat brain after 30 minutes (n=3); assay type: ADME, organism-based; settings: in vivo, 0.5 h; outline: as §1
Rattus norvegicus [19] = organism: Rattus norvegicus; assay: Tissue distribution in rat brain after 5 minutes (n=3); assay type: ADME, organism-based; settings: in vivo; outline: as §1
Rattus norvegicus [20] = organism: Rattus norvegicus; assay: Tissue distribution in rat lung after 60 minutes (n=3); assay type: ADME, organism-based; settings: in vivo, 1 h; outline: as §1
Rattus norvegicus [21] = organism: Rattus norvegicus; assay: Effect of vesamicol on the accumulation in rat spleen in group 2 (n=3); assay type: ADME, organism-based; settings: in vivo; outline: as §3
Rattus norvegicus [22] = organism: Rattus norvegicus; assay: Effect of vesamicol on the accumulation in rat muscle in group 1 (n=3); assay type: ADME, organism-based, Muscle tissue; settings: in vivo; outline: as §3
Rattus norvegicus [23] = organism: Rattus norvegicus; assay: Tissue distribution in rat lung after 5 minutes (n=3); assay type: ADME, organism-based; settings: in vivo; outline: as §1
Rattus norvegicus [24] = organism: Rattus norvegicus; assay: Effect of vesamicol on the accumulation in rat thyroid in group 2 (n=3); assay type: ADME, organism-based, Thyroid gland; settings: in vivo; outline: as §3
Rattus norvegicus [25] = organism: Rattus norvegicus; assay: Effect of vesamicol on the accumulation in rat liver in group 1 ([…]); assay type: ADME, organism-based; settings: in vivo; outline: as §3
Rattus norvegicus [26] = organism: Rattus norvegicus; assay: Tissue distribution in rat kidney after 180 minutes (n=3); assay type: ADME, organism-based; settings: in vivo, 3 h; outline: as §1
Rattus norvegicus [27] = organism: Rattus norvegicus; assay: Tissue distribution in rat kidney after 60 minutes (n=3); assay type: ADME, organism-based; settings: in vivo, 1 h; outline: as §1
Rattus norvegicus [28] = organism: Rattus norvegicus; assay: Tissue distribution in rat muscle after 30 minutes (n=3); assay type: ADME, organism-based; settings: in vivo, 0.5 h; outline: as §2
Rattus norvegicus [29] = organism: Rattus norvegicus; assay: Effect of vesamicol on the accumulation in rat blood in group 2 (n=3); assay type: ADME, organism-based; settings: in vivo; outline: as §3
Rattus norvegicus [30] = organism: Rattus norvegicus; assay: Ratio of tissue distribution between rat heart and blood after 30 min; assay type: ADME, organism-based; settings: other tissue, 0.5 h; outline: as §1
Rattus norvegicus [31] = organism: Rattus norvegicus; assay: Effect of vesamicol on the accumulation in rat kidney in group 1 (n=3); assay type: ADME, organism-based; settings: in vivo
Rattus norvegicus [32] = organism: Rattus norvegicus; assay: Tissue distribution in rat brain after 60 minutes (n=3); assay type: ADME, organism-based; settings: in vivo, 1 h; outline: as §1
Rattus norvegicus [33] = organism: Rattus norvegicus; assay: Tissue distribution in rrat heart after 60 minutes (n=3); assay type: ADME, organism-based; settings: in vivo, 1 h; outline: as §1
[34] = Ratio of effect of vesamicol on the accumulation between rat brain and blood in group 1; assay type: ADME, organism-based; outline: as §3
Rattus norvegicus [35] = organism: Rattus norvegicus; assay: Effect of vesamicol on the accumulation in rat blood in group 1 (n=3); assay type: ADME, organism-based; settings: in vivo

Question: Which Dose/g (Rattus norvegicus [1]) does the source give for `O[C@@H]1CCN(Cc2cccc([125I])c2)C[C@H]1N1CCC(c2ccccc2)CC1` (stereo in doubt; (-)) here?
Answer: The Dose/g was 5.87%.

Question: And the Dose/g (Rattus norvegicus [2])?
Answer: Its Dose/g is 3.71%.

Question: What about the Dose/g (Rattus norvegicus [3]) of the same molecule?
Answer: Its Dose/g is 0.28%.

Question: And the Kp [4]?
Answer: The Kp was 5.59.

Question: What about the Dose/g (Rattus norvegicus [5]) of the same molecule?
Answer: Its Dose/g is 2.07%.

Question: And the Dose/g (Rattus norvegicus [6])?
Answer: The Dose/g was 0.3%.

Question: And the Dose/g (Rattus norvegicus [7])?
Answer: Its Dose/g is 0.46%.

Question: And the Dose/g (Rattus norvegicus [8])?
Answer: Its Dose/g is 2.01%.

Question: What about the Dose/g (Rattus norvegicus [9]) of the same molecule?
Answer: Its Dose/g is 1.24%.

Question: What about the Dose/g (Rattus norvegicus [10]) of the same molecule?
Answer: The Dose/g was 1.13%.

Question: And the Dose/g (Rattus norvegicus [11])?
Answer: Its Dose/g is 0.22%.

Question: What about the Dose/g (Rattus norvegicus [12]) of the same molecule?
Answer: The Dose/g was 3.15%.

Question: What about the Kp [13] of the same molecule?
Answer: Its Kp is 2.4.

Question: And the Dose/g (Rattus norvegicus [14])?
Answer: The Dose/g was 1.28%.

Question: What about the Dose/g (Rattus norvegicus [15]) of the same molecule?
Answer: The Dose/g was 0.1%.

Question: And the Ratio (Rattus norvegicus [16])?
Answer: Its Ratio is 9.87.

Question: What about the Dose/g (Rattus norvegicus [17]) of the same molecule?
Answer: Its Dose/g is 1.32%.

Question: What about the Dose/g (Rattus norvegicus [18]) of the same molecule?
Answer: The Dose/g was 0.99%.

Question: And the Dose/g (Rattus norvegicus [19])?
Answer: The Dose/g was 0.92%.

Question: What about the Dose/g (Rattus norvegicus [20]) of the same molecule?
Answer: Its Dose/g is 2.41%.

Question: And the Dose/g (Rattus norvegicus [21])?
Answer: Its Dose/g is 0.8%.

Question: And the Dose/g (Rattus norvegicus [22])?
Answer: The Dose/g was 0.18%.

Question: And the Dose/g (Rattus norvegicus [23])?
Answer: The Dose/g was 5.9%.

Question: And the Dose/g (Rattus norvegicus [24])?
Answer: Its Dose/g is 4.56%.

Question: And the Dose/g (Rattus norvegicus [25])?
Answer: The Dose/g was 1.91%.

Question: What about the Dose/g (Rattus norvegicus [26]) of the same molecule?
Answer: The Dose/g was 3.27%.

Question: What about the Dose/g (Rattus norvegicus [27]) of the same molecule?
Answer: The Dose/g was 3.13%.

Question: What about the Dose/g (Rattus norvegicus [28]) of the same molecule?
Answer: The Dose/g was 0.3%.

Question: What about the Dose/g (Rattus norvegicus [29]) of the same molecule?
Answer: Its Dose/g is 0.12%.

Question: What about the Ratio (Rattus norvegicus [30]) of the same molecule?
Answer: The Ratio was 6.87.

Question: And the Dose/g (Rattus norvegicus [31])?
Answer: The Dose/g was 2.45%.

Question: And the Dose/g (Rattus norvegicus [32])?
Answer: The Dose/g was 0.83%.

Question: What about the Dose/g (Rattus norvegicus [33]) of the same molecule?
Answer: Its Dose/g is 0.58%.

Question: What about the Kp [34] of the same molecule?
Answer: Its Kp is 6.45.

Question: And the Dose/g (Rattus norvegicus [35])?
Answer: Its Dose/g is 0.11%.
